Data set [1] in a line: 1-Octanol-sodium phosphate buffer partition coefficient, log P of the compound at pH 7.4 after 4 mins. In kind it is physicochemical. An outline of the steps: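 Radiolabelled compound added to 3 g 1-octanol and 3 g NaH2PO4 buffer, pH 7.4. Mixture vortexed 1 min and centrifuged 3 min. Octanol layer removed and partition repeated two more times. log P taken from the ratio of counts/mL in octanol vs buffer after the third partition.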

Data set [2] addresses T1, Sodium-dependent dopamine transporter (Homo sapiens, UniProt Q01959). Nature of the data set: Displacement of [125I]IPT from DAT overexpressed in LLC-PK1 cell membrane by competitive binding assay.
The subject of data set [3] is Nucleic Acid. Put plainly: Ratio of drug uptake in hippocampus to cerebellum of Sprague-Dawley rat at 30 uCi, iv measured after 30 mins by gamma counting. Type of data set: ADME, organism-based. Particulars: in vivo, 0.5 h. An outline of the steps:
(§1)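 Male Sprague-Dawley rats (n = 3) received 30 μCi of the 18F tracer iv and were dissected at 30 min. Brain regions gamma counted as %dose/g against injected-dose aliquots. Regional uptake expressed as a ratio to cerebellum uptake.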

Data set [4] relates to Nucleic Acid. Put plainly: Ratio of drug uptake in striatum to cerebellum of Sprague-Dawley rat at 30 uCi, iv measured after 30 mins by gamma counting. In kind it is ADME, organism-based. Particulars: in vivo, 0.5 h. An outline of the steps: as §1
The subject of a further data set is Hypothalamus. Put plainly: Biodistribution in Sprague-Dawley rat hypothalamus at 30 uCi, iv measured after 30 mins by gamma counting. Type of data set: ADME, organism-based. Particulars: in vivo, 0.5 h. In a few lines: (§2)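 Normal male Sprague-Dawley rats (n = 3) received 30 μCi of the 18F tracer iv per rat and were sacrificed at 30 min. Organs removed, weighed and gamma counted. Striatum, hippocampus, cerebellum, cortex and hypothalamus dissected and counted separately. %dose/g calculated against diluted aliquots of the injected dose; mean ± S.D. of 3 rats.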

In another data set the test system is Hippocampus. Put plainly: Biodistribution in Sprague-Dawley rat hippocampus at 30 uCi, iv measured after 30 mins by gamma counting. In kind it is ADME, organism-based. Conditions: in vivo, 0.5 h. An outline of the steps: as §2
The next data set deals with Cortex. Put plainly: Biodistribution in Sprague-Dawley rat cortex at 30 uCi, iv measured after 30 mins by gamma counting. Type of data set: ADME, organism-based. Particulars: in vivo, 0.5 h. In a few lines:
as §2

A further data set concerns Striatum. Nature of the data set: Biodistribution in Sprague-Dawley rat striatum at 30 uCi, iv measured after 30 mins by gamma counting. Particulars: in vivo, 0.5 h. Type of data set: ADME, organism-based. An outline of the steps:
as §2

In a further data set the test system is Cerebellum. Put plainly: Biodistribution in Sprague-Dawley rat cerebellum at 30 uCi, iv measured after 30 mins by gamma counting. Type of data set: ADME, organism-based. Particulars: in vivo, 0.5 h. An outline of the steps: as §2
The next data set deals with Brain. Nature of the data set: Biodistribution in Sprague-Dawley rat brain at 30 uCi, iv measured after 30 mins by gamma counting. In kind it is ADME, organism-based. Conditions: in vivo, 0.5 h. In a few lines: as §2
A further data set relates to Liver. Nature of the data set: Biodistribution in Sprague-Dawley rat liver at 30 uCi, iv measured after 30 mins by gamma counting. Type of data set: ADME, organism-based. Conditions: in vivo, 0.5 h. In a few lines:
as §2

The next data set deals with Bone. Nature of the data set: Biodistribution in Sprague-Dawley rat bone at 30 uCi, iv measured after 30 mins by gamma counting. In kind it is ADME, organism-based, Bone element. Particulars: in vivo, 0.5 h. An outline of the steps: as §2
For a further data set, the system named is Kidney. Nature of the data set: Biodistribution in Sprague-Dawley rat kidney at 30 uCi, iv measured after 30 mins by gamma counting. In kind it is ADME, organism-based. Particulars: in vivo, 0.5 h. In a few lines: as §2
In the next data set the test system is Lung. Put plainly: Biodistribution in Sprague-Dawley rat lung at 30 uCi, iv measured after 30 mins by gamma counting. Type of data set: ADME, organism-based. Conditions: in vivo, 0.5 h. In a few lines: as §2
A further data set concerns Muscle tissue. Put plainly: Biodistribution in Sprague-Dawley rat muscle at 30 uCi, iv measured after 30 mins by gamma counting. In kind it is ADME, organism-based. Particulars: in vivo, 0.5 h. An outline of the steps: as §2
The subject of a further data set is Heart. Nature of the data set: Biodistribution in Sprague-Dawley rat heart at 30 uCi, iv measured after 30 mins by gamma counting. Particulars: in vivo, 0.5 h. Type of data set: ADME, organism-based. An outline of the steps: as §2
The test system of a further data set is Blood. Put plainly: Biodistribution in Sprague-Dawley rat blood at 30 uCi, iv measured after 30 mins by gamma counting. Type of data set: ADME, organism-based. Particulars: in vivo, 0.5 h. An outline of the steps: as §2
Data set [5] addresses T1, Sodium-dependent dopamine transporter. Put plainly: Binding affinity to DAT.

T1 sequence (Q01959 whole entry): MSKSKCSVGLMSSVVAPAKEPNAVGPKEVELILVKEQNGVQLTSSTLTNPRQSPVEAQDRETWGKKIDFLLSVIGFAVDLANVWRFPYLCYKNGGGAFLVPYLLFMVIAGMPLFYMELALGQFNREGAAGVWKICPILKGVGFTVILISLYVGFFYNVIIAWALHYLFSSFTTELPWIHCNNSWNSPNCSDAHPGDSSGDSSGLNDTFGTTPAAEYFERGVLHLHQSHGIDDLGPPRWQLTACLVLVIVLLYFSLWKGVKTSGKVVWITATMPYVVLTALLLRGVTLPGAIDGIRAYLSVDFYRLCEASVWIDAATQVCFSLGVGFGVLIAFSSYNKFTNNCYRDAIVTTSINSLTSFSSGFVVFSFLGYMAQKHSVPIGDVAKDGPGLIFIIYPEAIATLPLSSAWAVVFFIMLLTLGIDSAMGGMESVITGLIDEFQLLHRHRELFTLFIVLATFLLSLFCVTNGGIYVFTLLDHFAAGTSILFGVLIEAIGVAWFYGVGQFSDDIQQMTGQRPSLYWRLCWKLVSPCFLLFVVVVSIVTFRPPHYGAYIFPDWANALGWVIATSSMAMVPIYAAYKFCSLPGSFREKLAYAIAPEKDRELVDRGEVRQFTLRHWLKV

Turning to `CN(C)C(=O)[C@H]1[C@@H](c2ccc(Cl)cc2)C[C@@H]2CC[C@H]1N2CCC[18F]`, in data set [1], the logD at 4 min is -0.07. Moreover, the affinity in [2] corresponds to a Ki of 135 nM.
Taken in the same sequence, the figures for `CN(C)C(=O)[C@H]1[C@@H](c2ccc(Cl)cc2)C[C@@H]2CC[C@H]1N2CC[18F]` were -0.11 and 699 nM.
In data set [2], `CN(CCOCC[18F])C[C@H]1[C@@H](c2ccc(Cl)cc2)C[C@@H]2CC[C@H]1N2C` showed a Ki of 4.63 nM.
As to `CN(C)C[C@H]1[C@@H](c2ccc(Cl)cc2)C[C@@H]2CC[C@H]1N2CC[18F]`, in data set [1], the logD at 4 min was found to be 1.88. Affinity in [2] was put at a Ki of 18.3 nM.
In the case of `CN(CCC[18F])C[C@H]1[C@@H](c2ccc(Cl)cc2)C[C@@H]2CC[C@H]1N2C`, the Ratio with Nucleic Acid [3] was 0.8; in the data set with Nucleic Acid [4], 0.94. Besides, the Drug uptake in the data set on Hypothalamus was 0.63 % ID/g; in the data set on Hippocampus, 0.54 % ID/g; with Cortex it was 0.68 % ID/g; in the data set on Striatum, 0.63 % ID/g; in the data set on Cerebellum, 0.66 % ID/g; in the data set with Brain, 0.52 % ID/g. The Drug uptake in the data set with Liver was 2.08 % ID/g; in the data set with Bone it was 0.5 % ID/g; in the data set with Kidney, 4.63 % ID/g; with Lung, 11.5 % ID/g; in the data set on Muscle tissue, 0.22 % ID/g; with Heart, 1.56 % ID/g. For the same molecule, the Drug uptake in the data set on Blood turned out to be 0.1 % ID/g. The same molecule had a logD at 4 min in [1] of 1.72. For the same molecule, in data set [2], affinity was put at a Ki of 2.64 nM.
On to `CN(C)C[C@H]1[C@@H](c2ccc(Cl)cc2)C[C@@H]2CC[C@H]1N2CCC[18F]`, for which the Ratio came out at 0.99 in the data set on Nucleic Acid [3] and 1.1 with Nucleic Acid [4]. Moreover, the Drug uptake is reported as 0.43 % ID/g in the data set with Hypothalamus; 0.44 % ID/g in the data set on Hippocampus; 0.52 % ID/g with Cortex; 0.49 % ID/g in the data set on Striatum; 0.44 % ID/g in the data set with Cerebellum; 0.39 % ID/g with Brain. Also, the Drug uptake with Liver is recorded as 0.86 % ID/g; in the data set on Bone it was 1.04 % ID/g; in the data set on Kidney, 2.08 % ID/g; in the data set with Lung, 5.58 % ID/g; in the data set with Muscle tissue, 0.3 % ID/g; with Heart, 0.57 % ID/g. Also, the Drug uptake with Blood is 0.14 % ID/g. The logD at 4 min in data set [1] was 1.98. The affinity in data set [2], expressed as Ki, was 26.9 nM.
Consider `CN(CC[18F])C[C@H]1[C@@H](c2ccc(Cl)cc2)C[C@@H]2CC[C@H]1N2C`, for which the Ratio is 1.21 in the data set on Nucleic Acid [3] and 1.63 in the data set on Nucleic Acid [4]. Further, the Drug uptake in the data set with Hypothalamus is 0.82 % ID/g; in the data set with Hippocampus it was 0.79 % ID/g; in the data set with Cortex it was 0.91 % ID/g; in the data set on Striatum, 1.07 % ID/g; with Cerebellum it was 0.65 % ID/g; with Brain, 0.72 % ID/g. The Drug uptake worked out at 3.01 % ID/g in the data set on Liver; 0.43 % ID/g in the data set with Bone; 3.65 % ID/g in the data set with Kidney; 5.93 % ID/g in the data set on Lung; 0.27 % ID/g with Muscle tissue; 0.8 % ID/g with Heart. The same molecule yielded a Drug uptake with Blood of 0.1 % ID/g. Moreover, the logD at 4 min in [1] was 1.52. Besides, the affinity in [2], expressed as Ki, was 3.79 nM.
`Cc1ccc([C@H]2C[C@@H]3CC[C@H]([C@H]2C(=O)OCC[18F])N3C/C=C/I)cc1`: the Ki in data set [5] amounted to 12 nM. This lies in the double-digit nanomolar range.
In the case of `COC(=O)[C@H]1[C@@H](c2ccc(Cl)cc2)C[C@@H]2CC[C@H]1N2C/C=C/[125I]`, the Kd in data set [5] worked out at 1.2 nM.

What is called logD is lipophilicity at a set pH, counting ionised and neutral species. The low end stands for a more hydrophilic compound, the high end for a more lipophilic compound. As a reminder, the Ki is a measure of affinity in units of concentration, obtained from inhibition or displacement. A lower Ki goes with tighter binding. One may read the Kd as the free concentration of one partner at which half of the binding sites on the other are occupied at equilibrium, for simple one-to-one binding.

Values taken from ChEMBL document CHEMBL2046339, “Synthesis and evaluation of novel tropane derivatives as potential PET imaging agents for the dopamine transporter” (Bioorg Med Chem Lett, 2012).
